Legend:
HL-60 = test: Cytotoxicity against human HL60 cells after 3 days by MTT assay; format: functional, cell-based; conditions: HL-60, 72 h
In short: (§1)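 Human ATCC lines (MRC-5 normal lung fibroblasts, AGS gastric adenocarcinoma, HL-60 leukemia, SK-MES-1 lung cancer, J82 bladder carcinoma) seeded at 50,000 cells/mL in 96-well plates. Compounds added one day later in medium at 0 up to 100 µM for 3 days. Read-out by MTT reduction against untreated controls, with etoposide as reference. IC50 reported for S- and R-configured compounds.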

MRC5 = test: Cytotoxicity against human MRC5 cells after 3 days by MTT assay; format: cell-based; conditions: MRC5, 72 h; in short: as §1
SK-MES-1 = test: Cytotoxicity against human SKMES1 cells after 3 days by MTT assay; format: functional, cell-based; conditions: SK-MES-1, 72 h; in short: as §1
J82 = test: Cytotoxicity against human J82 cells after 3 days by MTT assay; format: functional, cell-based; conditions: J82, 72 h; in short: as §1
AGS = test: Cytotoxicity against human AGS cells after 3 days by MTT assay; format: functional, cell-based; conditions: 72 h; in short: as §1
KB = test: Cytotoxicity against human KB cells at 30 uM; format: functional

| SMILES | IC50 (HL-60) [µM] | IC50 (MRC5) [µM] | IC50 (SK-MES-1) [µM] | IC50 (J82) [µM] | IC50 (AGS) [µM] | Activity (KB) [%] |
| --- | --- | --- | --- | --- | --- | --- |
| C=CCCC[C@H]1c2[nH]c3ccccc3c2CCN1C(=O)OC | > 100 | > 100 | > 100 | > 100 | > 100 | – |
| C=CCCC[C@@H]1NCCc2c1[nH]c1cc(Br)ccc21 | > 100 | 18.1 | 12.7 | 18.9 | 8.8 | – |
| C=CCCCC1c2[nH]c3ccccc3c2CCN1C (stereo not given) | > 100 | 42.2 | 58.6 | 76.4 | 34.5 | – |
| C=CCCCC1=NCCc2c1[nH]c1ccccc21 | > 100 | 44.6 | 36.1 | 47.6 | 40.3 | – |
| CN1CCc2c3n(c4ccccc24)C=CCC[C@@H]31 [DESBROMOARBORESCIDINEB] | > 100 | 62.6 | 32.3 | 29.5 | 41.7 | – |
| COC(=O)N1CCc2c([nH]c3cc(Br)ccc23)[C@@H]1CCCC(O)CO (stereo not given in full) | > 100 | > 100 | > 100 | > 100 | > 100 | – |
| COC(=O)N1CCc2c([nH]c3ccccc23)[C@@H]1CCCC(O)CO (stereo not given in full) | > 100 | > 100 | 88.3 | > 100 | 63.1 | – |
| CN1CCc2c3n(c4cc(Br)ccc24)C=CCC[C@@H]31 | > 100 | > 100 | 91.3 | 45.5 | > 100 | 100 |
| C=CCCCC1=NCCc2c1[nH]c1cc(Br)ccc21 | > 100 | 40.1 | 39.7 | 39.3 | 26.9 | – |
| C=CCCCC1c2[nH]c3cc(Br)ccc3c2CCN1C (stereo not given) | > 100 | 78.9 | 75.8 | 78.8 | 69.9 | – |
| COC(=O)N1CCc2c3n(c4ccccc24)[C@@H](O)CCC[C@@H]31 | 96.6 | 35.7 | 25.1 | 72.8 | 16.8 | – |
| CN1CCc2c3n(c4cc(Br)ccc24)[C@@H](O)CCC[C@@H]31 | > 100 | 31.9 | > 100 | > 100 | 30.9 | 100 |
| Brc1ccc2c3c([nH]c2c1)[C@@H]1CCCCN1CC3 [ARBORESCIDINE A] | 34.5 | 71.6 | > 100 | > 100 | 65.3 | 100 |
| COC(=O)N1CCc2c([nH]c3cc(Br)ccc23)[C@@H]1CCCC=O | 99.4 | 53.6 | 48.2 | 74.9 | 21.4 | – |
| C=CCCC[C@@H]1NCCc2c1[nH]c1ccccc21 | 69.3 | 20.1 | 19.1 | 25.7 | 14.3 | – |
| CN1CCc2c3n(c4ccccc24)[C@@H](O)CCC[C@@H]31 [DESBROMOARBORESCIDINE C] | > 100 | > 100 | > 100 | > 100 | > 100 | – |
| COc1cc([C@@H]2c3cc4c(cc3[C@@H](O[C@@H]3O[C@@H]5CO[C@@H](C)O[C@H]5[C@H](O)[C@H]3O)[C@H]3COC(=O)[C@H]23)OCO4)cc(OC)c1O [ETOPOSIDE] | – | – | 2.8 | 2.5 | – | – |
| COC(=O)N1CCc2c3n(c4cc(Br)ccc24)[C@@H](O)CCC[C@@H]31 | > 100 | 60 | 18.1 | 16.4 | 22.8 | – |
